# Screens: PubChem, The Scripps Research Institute Molecular Screening Center
# GPR7 antagonist: blocks human GPR7 receptor signaling; inhibition, % at 4.4 µM; P48145; 290,000 compounds, 1.1% hits; GPR7-expressing cells, fluorescence antagonist assay; in the data active = inhibition above about 16%, passing the limit was not always enough;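 also: cells stimulated with the agonist NPW; 0% = agonist with vehicle and 100% = vehicle without agonist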
# Target sequence (P48145 whole entry, looked up): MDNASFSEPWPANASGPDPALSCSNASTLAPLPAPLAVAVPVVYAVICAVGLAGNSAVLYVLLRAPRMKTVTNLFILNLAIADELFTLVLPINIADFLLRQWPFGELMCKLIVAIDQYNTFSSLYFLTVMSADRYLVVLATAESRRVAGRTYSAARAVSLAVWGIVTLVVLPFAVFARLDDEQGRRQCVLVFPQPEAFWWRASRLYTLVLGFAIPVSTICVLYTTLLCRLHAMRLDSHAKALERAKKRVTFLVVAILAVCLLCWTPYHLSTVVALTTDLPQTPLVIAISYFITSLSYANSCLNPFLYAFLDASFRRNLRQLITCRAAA
# CHO parental Ca: signal in parental CHO cells, OX1R antagonist counter-screen; parental CHO-K1, ATP-induced calcium, Fluo-8 fluorescence; 330,000 compounds, 0.63% hits; inhibition, % at 5.6 µM;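 active = inhibition above that plate's mean sample inhibition plus 3 SD, cut at about 26% in these data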;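 also: 0% = ATP-challenged DMSO wells and 100% = DMSO wells without ATP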
#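 Test system: parental CHO cells; detection: calcium-sensitive Fluo-8 fluorescence; evaluation: percent inhibition of calcium signal; also added: ATP as calcium-mobilizing challenge; repeats: one well per compound; control set: ATP-challenged DMSO wells low, unchallenged DMSO wells high; compound: single nominal dose of 5.6 µM per compound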
# OX1R antag-1: antagonists of human orexin 1 receptor (OX1R) | OX1R-expressing cells, FRET antagonist read-out | 330,000 compounds, 1.8% hits | O43613 | inhibition, % at 6.6 µM; in the data active = inhibition mostly above about 38%, no sharp cut-off; inactive = mostly below about 40%;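 also: 0% = agonist challenge alone and 100% = reference antagonist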
# OX1R antag-2: antagonists of human orexin 1 receptor. O43613. CHO/OX1R cells, Fluo-8 calcium fluorescence, orexin A. inhibition, % at 5 µM. 330,000 compounds, 0.43% hits. AID 434989;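 active = inhibition above its plate's threshold, mean inhibition of all tested compounds on the plate plus 3 SD, cut at about 37% in these data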;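 also: 0% = orexin A challenge wells and 100% = SB-334867-A antagonist wells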
# GalR3 antagonist: human GalR3 antagonism. AID 651719. 360,000 compounds, 0.44% hits. HEK293 GalR3-CNG cAMP membrane potential fluorescence; galR3 body fused to GalR1 C-terminus. inhibition, % at 3 µM;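 active = inhibition above the screen-wide average plus 3 SD, cut at about 13% in these data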;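 also: forskolin and galanin both at EC90 stimulate the cells; cAMP rise reported by CNG channel membrane potential dye signal; 0% = forskolin plus galanin with DMSO and 100% = forskolin alone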
# GalR3 antag conf: GalR3 (human) antagonism, confirmation | shares compounds with GalR3 antagonist | HEK293 GalR3 CNG cAMP biosensor, membrane potential fluorescence; galR3 fused to GalR1 carboxy tail; challenged with forskolin and galanin at EC90 | inhibition, % at 3 µM | 1,600 compounds, 59% hits;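 active = inhibition above the primary screen's cutoff, the mean inhibition of all screened compounds plus 3 SD, cut at about 13% in these data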;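 also: 0% = forskolin plus galanin and 100% = forskolin alone with DMSO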
# HEK-CNG parental: acts as nonspecific agonist in parental HEK-CNG cells; shares compounds with GalR3 antagonist; HEK293-CNG parental cells, cAMP membrane potential fluorescence; normalised: DMSO wells 0%, forskolin wells 100%; activation, % at 3 µM; 1,600 compounds, 10% hits; in the data active = activation above about 1.3%
# * marks the source's active call; other numbers are inactive results; · = no result shown. The list is not random: actives were taken first. Their share in the collection is about 3.1%.
SMILES,GPR7 antagonist,CHO parental Ca,OX1R antag-1,OX1R antag-2,GalR3 antagonist,GalR3 antag conf,HEK-CNG parental
Oc1c(Br)cc(Br)cc1C=NCc1ccccc1,0.5,13.5,-12.9,-20.0,·,2.0,0.6
CC(Oc1ccc(S(=O)(=O)N2CCCC2)cc1[N+](=O)[O-])C(=O)NC(C)c1ccccc1 (centres undefined),·,-28.4,14.0,-16.9,-1.8,·,·
CC(=O)Cc1nnn(-c2cc(C)on2)n1,-3.8,6.9,4.0,-8.2,·,·,·
COc1ccc(CCNC(=O)c2cc3c(=O)n4ccccc4nc3n(CC3CCCO3)c2=N)cc1 (centres undefined),·,·,·,·,-0.7,·,·
CCCCN(C(=O)c1ccc(NC2CC2)c([N+](=O)[O-])c1)c1c(N)n(CC(C)C)c(=O)[nH]c1=O,·,-6.2,6.0,-11.4,-2.3,·,·
CC(/C=N\NC(=O)Cn1c(C)nc2ccccc21)=C\c1ccccc1,-12.3,16.6,38.5,25.3,69.6*,7.8,-0.1
CCOC(=O)N(C)[C@H]1C[C@H]2c3cc(-c4ccccc4C)ccc3CCN2C[C@H]1[C@H](C)O,·,·,·,·,95.0*,1.7,0.1
CCOc1cc(CNc2ccc3c(c2)OCCO3)cc(Br)c1OC,1.6,-15.9,14.3,-15.2,·,-0.4,1.1
O=C(COc1ccc(C(=O)c2ccccc2)cc1)Nc1cccnc1,11.2,51.8*,18.4,7.5,97.4*,108.1*,-0.4
Cc1ccc(O)c(N=Cc2cc(Cc3ccccc3)cc([N+](=O)[O-])c2O)c1,-4.6,·,·,·,13.4*,10.0,-0.5
O=c1c(Cl)c(NCCCO)cnn1-c1nc2ccccc2[nH]1,-5.2,-11.3,10.1,4.5,14.8*,4.4,0.2
O=C(c1ccco1)N1CCN(CCCCOc2cccc3ccccc23)CC1,0.8,-28.1,9.9,-19.8,-4.4,·,·
COC(=O)c1sccc1NC(=O)c1ccc(C)o1,-6.0,-5.4,20.9,-18.8,-3.7,·,·
Cc1cc(CN(C)C(=O)c2cc(COc3ccc4ncccc4c3)on2)on1,3.2,28.6*,12.2,10.6,37.3*,69.2*,0.1
COc1ccc(S(=O)(=O)N/N=C\c2ccc3c(c2)OCO3)c(OC)c1,-1.7,·,·,·,100.5*,73.4*,0.0
CC(Sc1nc(NCc2ccccc2)nc(N(C)C)n1)C(=O)Nc1ccccc1 (centres undefined),9.7,-15.2,16.3,-10.8,-5.6,·,·
O=C(O)CC12CC3CC(C1)CC(n1ncc(NCc4ccco4)c(Cl)c1=O)(C3)C2,-7.6,0.7,22.3,0.4,15.5*,10.9,0.3
Cc1cccn2c(=O)c3cc(C(N)=S)c(=N)n(CCCOC(C)C)c3nc12,-5.1,-15.8,33.6,-27.4,-3.4,·,·
COc1ccc(NS(=O)(=O)c2cc(C(=O)N3CCN(C(C)=O)CC3)ccc2Cl)cc1,-5.0,-12.7,-0.2,-8.2,-4.2,·,·
CC(=O)c1ccc(N2CCN(C(=O)c3ccc(-c4ccccc4)cc3)CC2)cc1,12.6,12.2,5.7,-3.6,-10.2,·,·
N#C/C(=C\c1ccc(O)cc1)c1nc2ccccc2o1,-2.7,-2.4,24.3,-4.3,10.9,·,·
Cc1ccc(/C=N\NC(=O)COc2ccc(C)cc2[N+](=O)[O-])cc1,-5.6,-13.2,14.5,-0.2,12.8*,0.9,-0.2
Oc1ccccc1-c1cc(C(F)(F)C(F)F)nc(-c2ccccc2)n1,-1.6,-11.0,9.7,-5.9,-7.2,·,·
COc1ccc(C2=NN(c3nc(C(=O)O)cs3)C(O)(C(F)(F)F)C2)c(OC)c1 (centres undefined),-10.2,-8.9,31.3,-31.2,66.4*,74.0*,0.5
CN(C)S(=O)(=O)N1CCC(Oc2cccc(C(=O)NC3CCCCC3)c2)CC1,3.7,-13.0,12.2,-17.8,14.2*,62.2*,-0.3
Nc1nc(Cl)nc2c1ncn2[C@H]1C[C@H](O)[C@@H](CO)O1,-13.0,-3.6,11.8,-5.2,49.3*,56.9*,1.3*
O=C(Nc1ccccc1)/C(=C/c1ccc(O)cc1)NC(=O)c1ccco1,7.5,-0.4,17.4,4.1,15.1*,-1.4,0.2
Cc1ccc2[nH]c(=O)c(CN(Cc3cccnc3)Cc3nnnn3CC3CCCO3)cc2c1 (centres undefined),-3.3,-11.3,9.9,-3.5,-0.4,·,·
